Assay results as given in PMC4467241 (Clinical Pharmacology in Drug Development, 2014).
Like-named read-outs stand apart in the source and are kept apart here. Marks after values point to notes of the source that are not given here.

Tests used:
[1] = cited from earlier work
[2] = type: in vivo, human; settings: for CL/F / AUC(0-t) / AUC(0-inf) / Cmax / half-life / tmax: plasma; for AUC(0-t) / AUC(0-inf) / Cmax / half-life / tmax: human, po; for AUC(0-t): AUC0–t; for AUC(0-inf): AUC0–∞
Procedure, shortened: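 Heparinised plasma was taken predose and at 0.5–48 h, spun within 30 min and stored at −70 °C. Parent and metabolite were measured by SPE LC–MS/MS; noncompartmental AUC, with ANOVA on log values giving geometric-mean ratio and 90% CI.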

[3] = 10 mg, MTX 10 mg oral alone (Day 1), N = 1
[4] = 12.5 mg, MTX 12.5 mg oral alone (Day 1), N = 1
[5] = 17.5 mg, MTX 17.5 mg oral alone (Day 1), N = 1
[6] = MTX 12.5 mg oral + Apremilast 30 mg Q12H (Day 8), N = 1
[7] = MTX 17.5 mg oral + Apremilast 30 mg Q12H (Day 8), N = 1
[8] = methotrexate in plasma, ANOVA, N = 15
[9] = methotrexate in plasma, all dose groups, N = 15, acceptance range 80–125%

CL/F ([2]; MTX 10 mg oral alone (Day 1), N = 1): 120 mL/min | CL/F ([2]; MTX 12.5 mg oral alone (Day 1), N = 1): 88 mL/min | CL/F ([2]; MTX 17.5 mg oral alone (Day 1), N = 1): 129 mL/min | CL/F ([2]; MTX 20 mg oral alone (Day 1), N = 6, arithmetic mean (SD)): 122 (33.7) mL/min | AUC(0-t) [2, 3]: 1390 ng·h/mL | AUC(0-inf) [2, 3]: 1380 ng·h/mL | Cmax [2, 3]: 323 ng/mL | half-life ([2]; 10 mg, t1/2, MTX 10 mg oral alone (Day 1), N = 1): 3.5 h | tmax [2, 3]: 1.45 h | AUC(0-t) [2, 4]: 2360 ng·h/mL | Cmax [2, 4]: 528 ng/mL | half-life ([2]; 12.5 mg, t1/2, MTX 12.5 mg oral alone (Day 1), N = 1): 3.6 h | tmax [2, 4]: 1 h | AUC(0-t) [2, 5]: 2250 ng·h/mL | Cmax [2, 5]: 646 ng/mL | half-life ([2]; 17.5 mg, t1/2, MTX 17.5 mg oral alone (Day 1), N = 1): 5.6 h | tmax [2, 5]: 1 h | AUC(0-t) [2, 6]: 3020 ng·h/mL | AUC(0-t) [2, 7]: 2270 ng·h/mL | AUC(0-inf) [2, 6]: 3010 ng·h/mL | Cmax [2, 6]: 669 ng/mL | Cmax [2, 7]: 565 ng/mL | half-life ([2]; t1/2, MTX 12.5 mg oral + Apremilast 30 mg Q12H (Day 8), N = 1): 3.2 h | tmax [2, 6]: 2.07 h | tmax [2, 7]: 1 h | Intra-subject CV% of AUC0–∞ ([2]; methotrexate in plasma, ANOVA, N = 14): 11.19% | Intra-subject CV% of AUC0–t [2, 8]: 10.57% | Intra-subject CV% of Cmax [2, 8]: 11.07% | AUC0–∞ ratio of geometric means (“methotrexate + apremilast”/“methotrexate”) ([2]; methotrexate in plasma, all dose groups, N = 14, acceptance range 80–125%): 100.39 | tmax median difference (“MTX + Apremilast” − “MTX”) ([2]; methotrexate in plasma, all dose groups, N = 15, Hodges–Lehmann): 0.235 ^d hr | AUC0–t ratio of geometric means (“methotrexate + apremilast”/“methotrexate”) [2, 9]: 99.90 | Cmax ratio of geometric means (“methotrexate + apremilast”/“methotrexate”) [2, 9]: 99.49
Structure (SMILES): CN(Cc1cnc2nc(N)nc(N)c2n1)c1ccc(C(=O)N[C@@H](CCC(=O)O)C(=O)O)cc1 [MTX, methotrexate, reference compound]
Fraction metabolized to 7-hydroxy methotrexate [1]: ~10% | 90% CI for Cmax, AUC0–t and AUC0–∞ versus FDA acceptance range of 80–125% ([2]; methotrexate with versus without apremilast): within the acceptance range for equivalency
